Reference: publication PMC7490575 (Molecular Diversity, 2020)

Experiments:
[1] = system: A/Puerto Rico/8/34 (H1N1) influenza virus; assay: Cell protection assay, influenza virus in MDCK cells; format: cell-based, influenza virus A/PR/8/34 (H1N1)
[2] = system: Coxsackie B3 virus; assay: Cell protection assay, Coxsackie B3 virus in Vero cells; format: cell-based, coxsackievirus B3
How it was run: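 Confluent Vero monolayers given test compound, infected with Coxsackie B3 (m.o.i. 0.01), held 48 h at 36 °C, 5% CO2. Viability read by MTT (OD 540 nm) against virus-only wells; IC50 is 50% cell protection. […] SI = CC50/IC50.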

| SMILES | antiviral activity against influenza virus A/PR/8/34 (H1N1), in words [1] | antiviral activity against Coxsackie B3 virus, in words [2] |
| --- | --- | --- |
| O=c1[nH]c(=O)n(CCCc2cn([C@@H]3O[C@H](CO)[C@@H](O)[C@H]3O)nn2)c2ccccc12 [Compound 4h, N1-{[1-(β-D-ribofuranosyl)-1H-1,2,3-triazol-4-yl]propyl}-2,4(1H,3H)-quinazolinedione] | antiviral activity was demonstrated |  |
| Cc1[nH]c(=O)[nH]c(=O)c1Cc1cn([C@@H]2O[C@H](CO)[C@@H](O)[C@H]2O)nn1 [Compound 8m, 6-Methyl-5-{[1-(β-D-ribofuranosyl)-1H-1,2,3-triazol-4-yl]methyl}-2,4(1H,3H)-pyrimidinedione] | antiviral activity was demonstrated |  |
| Cc1[nH]c(=O)[nH]c(=O)c1CCCc1cn([C@@H]2O[C@H](CO)[C@@H](O)[C@H]2O)nn1 [Compound 8n, 6-Methyl-5-{[1-(β-D-ribofuranosyl)-1H-1,2,3-triazol-4-yl]propyl}-2,4(1H,3H)-pyrimidine-dione] | antiviral activity was demonstrated |  |
| Cc1[nH]c(=O)[nH]c(=O)c1CCCCc1cn([C@@H]2O[C@H](CO)[C@@H](O)[C@H]2O)nn1 [Compound 8o, 6-Methyl-5-{[1-(β-D-ribofuranosyl)-1H-1,2,3-triazol-4-yl]butyl}-2,4(1H,3H)-pyrimidinedione] | completely inactive |  |
| NC(=O)c1ncn([C@@H]2O[C@H](CO)[C@@H](O)[C@H]2O)n1 [Ribavirin, 1-β-D-ribofuranosyl-1,2,4-triazole-3-carboxamide] |  | inactive |
